# Reference: ChEMBL document CHEMBL1152218, “New acridone-4-carboxylic acid derivatives as potential inhibitors of hepatitis C virus infection” (Bioorg Med Chem, 2008)
# The source made the active and inactive calls. The calls are words filed in the database; no cut-off is given here.
# Assays:
# [1] = Inhibition of HCV NS3 helicase activity by fluorimetric assay; design: species or system Hepacivirus hominis
# Procedure, shortened: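 Direct fluorometric assay of NS3 helicase unwinding, run at 37 °C. IC50 is the inhibitor concentration that reduces helicase activity by 50%.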
# Hepatitis C virus = experiment: Antiviral activity against HCV subtype 1a in Huh7 cells assessed as reduction of viral RNA replication; format: functional, organism-based, Hepacivirus hominis; details: Huh-7
# Procedure, shortened: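 Subgenomic HCV replicon (luciferase) in Huh-7 cells; compounds at 1 to 200 µM, with at least three experiments and three replicates per concentration. Luminescence is expressed as percent of control wells containing 1–2% DMSO. EC50 is the concentration that reduces luminescence by 50%.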
# [2] = Selectivity index, ratio of CC50 for human HuH7 cells to IC50 for HCV subtype 1a; format: functional, Huh-7
# Procedure, shortened: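 The ratio CC50/EC50 comes from the XTT cytotoxicity assay and the luciferase replicon assay, both run in replicon-bearing Huh-7 cells.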
# [3] = Cytotoxicity against human HuH7 cells by XTT assay; format: cell-based, Huh-7
# Procedure, shortened: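 Huh-7 cells carrying the HCV replicon were grown with serial dilutions (1 to 200 µM) for 3 days at 37 °C. XTT-PMS staining followed for 3–4 h at 37 °C. Absorbance was read at 450 nm against a 690 nm reference, with cell-free blank wells subtracted. Growth is expressed as percent of 1–2% DMSO controls, and CC50 is the concentration giving 50% growth inhibition.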
# Escherichia phage T7 = experiment: Inhibition of T7 RNA polymerase activity assessed as blockade of DNA transcription
# Procedure, shortened: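 In vitro transcription with T7 RNA polymerase, using 0.5 µg EcoRI-cut pTZ19R carrying a 341 bp insert as template. The reaction contained 2 mM of each NTP, 1 U/µl RNase inhibitor and 12 U enzyme in 40 mM Tris-HCl pH 7.9, 6 mM MgCl2, 2 mM spermidine, 10 mM NaCl and 10 mM DTT. Incubation was 1 h at 37 °C. Products were run on 1.2% agarose with EtBr, and IC99 was obtained by band densitometry.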
# Hepacivirus hominis [4] = experiment: Inhibition of HCV NS3 helicase activity in presence of increasing concentration of double stranded DNA substrate at 5 uM
# Procedure, shortened: (§1)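 Fluorometric NS3 helicase assay at 37 °C. Inhibitor was held at a constant concentration while the dsDNA substrate concentration was increased. Activity is expressed as percent of the same reaction with DMSO in place of inhibitor.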
# Hepacivirus hominis [5] = experiment: Inhibition of HCV NS3 helicase activity in presence of increasing ATP concentration
# Procedure, shortened: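 Fluorometric NS3 helicase assay, run at 37 °C, with IC50 determined at each of three ATP concentrations. Activity is expressed as percent of the same reaction with DMSO in place of inhibitor.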
# [6] = Binding affinity to dsRNA assessed as inhibition of ethidium bromide RNA intercalation at 20 uM by RNA migration retardation assay
# Nucleic Acid [7] = experiment: Binding affinity to HCV con1 dsDNA assessed as inhibition of ethidium bromide DNA intercalation at 500 uM by DNA migration retardation assay; format: nucleic-acid assay; details: Hepacivirus hominis
# [8] = Binding affinity to dsRNA assessed as inhibition of ethidium bromide RNA intercalation by RNA migration retardation assay
# Nucleic Acid [9] = experiment: Binding affinity to HCV con1 dsDNA assessed as inhibition of ethidium bromide DNA intercalation by DNA migration retardation assay; format: nucleic-acid assay; details: Hepacivirus hominis
# Hepacivirus hominis [10] = experiment: Inhibition of HCV NS3 helicase activity in presence of increasing concentration of double stranded DNA substrate at 33 uM; procedure, shortened: as §1
# Hepacivirus hominis [11] = experiment: Inhibition of HCV NS3 helicase activity in presence of increasing concentration of double stranded DNA substrate at 10 uM; procedure, shortened: as §1
IC50 [1],EC50 (Hepatitis C virus),IC99 (Escherichia phage T7),Activity (Hepacivirus hominis [4]),Activity (Hepacivirus hominis [5]),Activity [6],Activity (Nucleic Acid [7]),Activity [8],Activity (Nucleic Acid [9]),Activity (Hepacivirus hominis [10]),Activity (Hepacivirus hominis [11]),Compound,Ratio CC50/EC50 [2],CC50 [3]
> 100 µM,19 µM,80 µM,–,–,–,–,–,–,–,–,Cc1ccccc1NC(=O)c1cccc2c(=O)c3ccccc3[nH]c12,5.2,99.3 µM
> 100 µM,–,80 µM,–,–,–,–,–,–,–,–,CN(C)CCNC(=O)c1cccc2c(=O)c3ccccc3[nH]c12,–,–
6.2 µM,6.5 µM,40 µM,inactive,inactive,–,–,–,–,–,–,Cc1ccnc(NC(=O)c2cccc3c(=O)c4ccccc4[nH]c23)c1,1.1,7 µM
> 100 µM,> 100 µM,10 µM,–,–,inactive,inactive,inactive,–,–,–,Cc1ccc(NC(=O)c2cccc3c(=O)c4ccccc4[nH]c23)cc1,–,> 100 µM
–,1.4 µM,–,–,–,–,–,–,–,–,–,[N-]=[N+]=N[C@]1(CO)O[C@@H](n2ccc(N)nc2=O)[C@H](O)[C@@H]1O [4'-AZIDOCYTIDINE],–,–
20.2 µM,11.1 µM,80 µM,–,–,Active,–,–,Active,inactive,–,Cc1cccnc1NC(=O)c1cccc2c(=O)c3ccccc3[nH]c12,3.5,39.2 µM
3.8 µM,10.2 µM,40 µM,inactive,–,Active,–,–,Active,–,–,O=C(Nc1ccccn1)c1cccc2c(=O)c3ccccc3[nH]c12,40.5,412 µM
> 100 µM,–,> 100 µM,–,–,–,–,–,–,–,–,O=C(c1cccc2c(=O)c3ccccc3[nH]c12)N1CCCCC1,–,–
> 100 µM,12.9 µM,40 µM,–,–,–,–,–,–,–,–,O=C(Nc1ccccc1)c1cccc2c(=O)c3ccccc3[nH]c12,7.1,90.9 µM
> 100 µM,–,> 100 µM,–,–,–,–,–,–,–,–,O=C(NCCCN1CCOCC1)c1cccc2c(=O)c3ccccc3[nH]c12,–,–
> 100 µM,–,> 100 µM,–,–,–,–,–,–,–,–,O=C(c1cccc2c(=O)c3ccccc3[nH]c12)N1CCOCC1,–,–
> 100 µM,5.6 µM,40 µM,–,–,inactive,–,inactive,–,–,–,Cc1cccc(NC(=O)c2cccc3c(=O)c4ccccc4[nH]c23)c1,1,5.5 µM
> 100 µM,4.3 µM,> 100 µM,–,–,inactive,–,–,–,–,–,O=C(NCc1ccccn1)c1cccc2c(=O)c3ccccc3[nH]c12,2.4,10.2 µM
8.9 µM,9 µM,20 µM,–,–,Active,–,–,Active,–,inactive,O=C(Nc1ccncc1)c1cccc2c(=O)c3ccccc3[nH]c12,19.4,175 µM
